Screening results deposited in PubChem BioAssay by several laboratories.
This is one part of a sample in which hits are shown more often than they occur.
CHOP UPR activ – activators of apoptotic arm of unfolded protein response (CHOP); activation, % at 10 µM; CHO-CHOP luciferase reporter, UPR activation, luminescence; percent of tunicamycin response over DMSO baseline; 0.34% of 330,000 active; AID 449763;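 active = at 10 µM dose, activation of 40% or more, normalized to positive control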;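 also: 100% = tunicamycin at 10 µg/mL and 0% = DMSO alone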
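System: CHO-CHOP luciferase reporter cell line | Buffer or medium: F12 medium containing 10% fetal bovine serum | Doses: One dose, 10 µM in 0.5% DMSO | Times: 6 h compound exposure at 37 °C after overnight seeding | Signal: Luciferase luminescence | Read-out: % activation vs tunicamycin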
NOD2-RIPK2 inh – blocks binding of human NOD2 to RIPK2. O43353. CHO BLA complementation NOD2-RIPK2, CCF4 ratio. inhibition, % at 4.98 µM. 0.38% of 360,000 active. AID 624267; in the data active = inhibition above about 21%;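 also: 0% = vehicle only and 100% = reference blocker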
Target sequence (O43353 whole entry, looked up): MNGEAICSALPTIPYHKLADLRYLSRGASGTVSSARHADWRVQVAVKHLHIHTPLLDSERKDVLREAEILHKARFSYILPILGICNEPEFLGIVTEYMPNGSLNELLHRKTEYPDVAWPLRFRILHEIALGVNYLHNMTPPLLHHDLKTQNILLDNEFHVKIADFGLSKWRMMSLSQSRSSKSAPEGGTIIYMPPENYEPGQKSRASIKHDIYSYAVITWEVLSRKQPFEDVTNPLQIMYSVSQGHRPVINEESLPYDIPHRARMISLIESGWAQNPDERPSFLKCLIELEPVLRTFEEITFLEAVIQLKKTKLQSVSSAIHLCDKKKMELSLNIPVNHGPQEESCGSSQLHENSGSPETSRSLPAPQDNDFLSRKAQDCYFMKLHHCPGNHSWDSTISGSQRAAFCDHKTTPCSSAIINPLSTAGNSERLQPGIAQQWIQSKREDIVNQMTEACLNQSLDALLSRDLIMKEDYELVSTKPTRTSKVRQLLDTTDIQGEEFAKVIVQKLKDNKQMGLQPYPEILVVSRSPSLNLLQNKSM
TLR4-MyD88 BLA – TLR4-MyD88 interaction inhibition in cells; 0.18% of 200,000 active; HeLa CL3-4 TLR4/MyD88 BLA complementation, FRET ratio; AID 861; inhibition, % at 8.4 µM; in the data active = inhibition above about 25%;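 also: 0% = vehicle and 100% = reference inhibitor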
CHOP inhibitor – CHOP inhibition in unfolded protein response; CHO-K1 CHOP-promoter luciferase, tunicamycin-induced, 15-18 h; inhibition, % at 10 µM; 3.8% of 220,000 active; AID 2732;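 active = compounds that reduced the stress-induced luciferase reporter signal by more than about 70% of percent inhibition, limit read from the data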;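 also: 0% = tunicamycin plus vehicle and 100% = wells without tunicamycin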
XBP1 UPR activ – activators of adaptive arm of unfolded protein response (XBP1); CHO-XBP1 luciferase reporter, IRE1-XBP1 UPR activation, luminescence; percent of tunicamycin response, DMSO as zero; activation, % at 20 µM; 0.33% of 330,000 active; AID 463104;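 active = versus positive control, 20 µM dose yields 30% or more activation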;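 also: 100% = tunicamycin at 10 µg/mL and 0% = DMSO only wells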
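Material: CHO cell line with stable XBP1 luciferase reporter; schedule: 16-18 h cell attachment at 37 °C, then 6 h compound exposure; signal: glow luminescence from Steady-Glo reagent; medium: serum-containing F12 medium, 10% FBS; benchmarks: tunicamycin 10 µg/mL and vehicle-only wells; read-out: percent activation relative to tunicamycin reference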
TLR9-MyD88 inh – blocks human TLR9 binding to MyD88. CHO BLA complementation TLR9-MyD88, CCF4 FRET ratio. Q9NR96+Q99836. 0.21% of 340,000 active. inhibition, % at 4.98 µM;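 active = inhibition above the mean over all tested compounds plus 3 SD, cut at about 21% in these data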;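 also: 0% = DMSO only wells and 100% = clavulanate BLA inhibitor control wells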
* marks the source's active call; other numbers are inactive results.

What do the screens show for `Nc1c(N=Nc2cccc(Cl)c2)c(=O)[nH]n1-c1ccccc1`?
CHOP UPR activ: 4.1; NOD2-RIPK2 inh: -8.0; TLR4-MyD88 BLA: 1.7; CHOP inhibitor: 72.3*; XBP1 UPR activ: 2.5; TLR9-MyD88 inh: -8.0

Results for CCOc1ccc(-c2nc(CSCC(=O)N3CCN(C(=O)c4ccco4)CC3)c(C)o2)cc1 ?
CHOP UPR activ: 2.6; NOD2-RIPK2 inh: -6.6; TLR4-MyD88 BLA: -4.9; CHOP inhibitor: 37.6; XBP1 UPR activ: 2.5; TLR9-MyD88 inh: -2.4

Results for COC(=O)c1ccc(N2CCC(c3cc(-c4ccc(OC)cc4)n[nH]3)CC2)c([N+](=O)[O-])c1 ?
CHOP UPR activ: 4.6; NOD2-RIPK2 inh: -6.9; TLR4-MyD88 BLA: 3.7; CHOP inhibitor: 78.8*; XBP1 UPR activ: 8.4; TLR9-MyD88 inh: -1.4

Results for O=C(N/N=C/c1c[nH]c2ccccc12)c1[nH]c2ccc(Br)cc2c1-c1ccccc1 ?
NOD2-RIPK2 inh: -10.3; TLR4-MyD88 BLA: 3.6; CHOP inhibitor: 92.4*; TLR9-MyD88 inh: -9.5

What do the screens show for `Nc1nonc1-n1nnc(C(=O)N/N=C/c2ccc(Br)cc2)c1CSC1=NCCS1`?
CHOP UPR activ: 3.4; NOD2-RIPK2 inh: -10.7; TLR4-MyD88 BLA: -2.6; CHOP inhibitor: -12.5; XBP1 UPR activ: -0.6; TLR9-MyD88 inh: -3.8

What do the screens show for `O=C(O)c1cc2cc(Oc3ccccc3)ccc2[nH]1`?
CHOP UPR activ: -2.1; NOD2-RIPK2 inh: 1.5; XBP1 UPR activ: -1.3; TLR9-MyD88 inh: 2.3

What do the screens show for `CCN(CC)S(=O)(=O)c1ccc(C(=O)NCCOC(=O)c2ccc(F)cc2F)cc1`?
CHOP UPR activ: -1.1; NOD2-RIPK2 inh: -0.9; XBP1 UPR activ: -5.6; TLR9-MyD88 inh: -2.3

How did CCC(=O)Nc1ccc(NC(=O)c2cccc3c(Br)cccc23)cc1 do in these assays?
CHOP UPR activ: 2.2; NOD2-RIPK2 inh: -7.1; XBP1 UPR activ: -2.5; TLR9-MyD88 inh: 0.9

What do the screens show for `Cc1ccccc1NC(=S)NC(NC(=O)COc1ccccc1)C(Cl)(Cl)Cl` (stereo not drawn)?
CHOP UPR activ: 1.1; NOD2-RIPK2 inh: -6.0; TLR4-MyD88 BLA: 6.4; CHOP inhibitor: 82.7*; XBP1 UPR activ: -2.6; TLR9-MyD88 inh: -2.0

Results for CC(C)CNc1c(N)c(=O)oc2ccccc12 ?
CHOP UPR activ: -1.8; NOD2-RIPK2 inh: -1.0; TLR4-MyD88 BLA: 17.2; CHOP inhibitor: 42.1; XBP1 UPR activ: -2.7; TLR9-MyD88 inh: 4.5

Results for O=C(N/N=C\c1cc(Cl)ccc1O)c1ccc(S(=O)(=O)N2CCCCC2)cc1 ?
CHOP UPR activ: -2.4; NOD2-RIPK2 inh: -8.3; TLR4-MyD88 BLA: -10.6; CHOP inhibitor: 81.3*; XBP1 UPR activ: 2.7; TLR9-MyD88 inh: 2.9

What do the screens show for `CC1CCc2c(sc(NC(=O)CSc3ncn[nH]3)c2C#N)C1` (stereo not drawn)?
CHOP UPR activ: -7.6; NOD2-RIPK2 inh: -1.6; CHOP inhibitor: 85.3*; XBP1 UPR activ: -9.4; TLR9-MyD88 inh: 8.1

Results for COc1cc(OC)c(NS(=O)(=O)c2ccc3c(c2)NC(=O)CO3)cc1Cl ?
CHOP UPR activ: 1.4; NOD2-RIPK2 inh: 1.1; XBP1 UPR activ: -2.3; TLR9-MyD88 inh: 3.5

Results for COC(=O)c1sccc1NC(=O)c1cc(-c2cc(C)ccc2C)nc2ccccc12 ?
CHOP UPR activ: 1.2; NOD2-RIPK2 inh: -14.0; TLR4-MyD88 BLA: 2.4; CHOP inhibitor: 92.8*; XBP1 UPR activ: 0.2; TLR9-MyD88 inh: 4.6

Results for COc1ccc(/C=C/c2ccc(=O)n(Cc3ccccc3)n2)cc1 ?
CHOP UPR activ: 0.5; NOD2-RIPK2 inh: -0.2; TLR4-MyD88 BLA: -2.2; CHOP inhibitor: 49.5; XBP1 UPR activ: 9.5; TLR9-MyD88 inh: 0.3

How did CN1CCN(c2ccccc2NC(=O)c2ccc(OCc3ccccc3)cc2)CC1 do in these assays?
CHOP UPR activ: -0.6; NOD2-RIPK2 inh: 11.2; TLR4-MyD88 BLA: 0.5; CHOP inhibitor: 65.4; XBP1 UPR activ: 1.0; TLR9-MyD88 inh: -17.4

What do the screens show for `O=C(N/N=C/c1ccc2c(c1)OCO2)c1ccc(COc2cccc3cccnc23)cc1`?
CHOP UPR activ: 5.6; NOD2-RIPK2 inh: 1.7; TLR4-MyD88 BLA: -25.0; CHOP inhibitor: -11.8; XBP1 UPR activ: 4.0; TLR9-MyD88 inh: -14.0

How did O=S(=O)(Nc1ccc2oc(-c3ccccc3)nc2c1)c1ccccc1 do in these assays?
CHOP UPR activ: 4.1; NOD2-RIPK2 inh: 1.4; TLR4-MyD88 BLA: -10.7; XBP1 UPR activ: 5.3; TLR9-MyD88 inh: 0.0

What do the screens show for `O=C(Nc1ccc(F)cc1)c1cnc(-c2ccccc2)nc1-c1ccccc1`?
CHOP UPR activ: 1.3; NOD2-RIPK2 inh: -4.1; TLR4-MyD88 BLA: -0.1; CHOP inhibitor: 81.2*; XBP1 UPR activ: 5.4; TLR9-MyD88 inh: 0.8

Results for Nc1ccccc1Nc1cc(-c2ccccc2)nn1-c1cccc(Cl)c1 ?
CHOP UPR activ: 2.1; NOD2-RIPK2 inh: 6.1; TLR4-MyD88 BLA: -10.7; CHOP inhibitor: 90.5*; XBP1 UPR activ: -0.6; TLR9-MyD88 inh: -9.8

What do the screens show for `CCCCCCCn1c(=O)c(C(=O)OC)c(N)c2ccccc21`?
CHOP UPR activ: 8.1; NOD2-RIPK2 inh: 3.3; CHOP inhibitor: 72.8*; XBP1 UPR activ: 0.5; TLR9-MyD88 inh: 6.6

How did COc1ccccc1N1CCN(C(c2cc3ccc(C)cc3[nH]c2=O)c2nnnn2C2CCCC2)CC1 (stereo not drawn) do in these assays?
CHOP UPR activ: 1.1; NOD2-RIPK2 inh: -3.3; TLR4-MyD88 BLA: 0.1; CHOP inhibitor: 34.1; XBP1 UPR activ: 0.0; TLR9-MyD88 inh: -15.2

How did CCOc1cc2[nH]c(=S)n(CCCC(=O)NCc3ccco3)c(=O)c2cc1OCC do in these assays?
CHOP UPR activ: 2.0; NOD2-RIPK2 inh: -4.1; TLR4-MyD88 BLA: 1.4; CHOP inhibitor: 82.0*; XBP1 UPR activ: -1.6; TLR9-MyD88 inh: 5.4

Results for CCC(C)Nc1nc(-c2cccc(OC)c2O)nc2ccccc12 (stereo not drawn) ?
CHOP UPR activ: 0.6; NOD2-RIPK2 inh: -5.5; TLR4-MyD88 BLA: 7.1; CHOP inhibitor: 69.2; XBP1 UPR activ: 2.9; TLR9-MyD88 inh: -5.4

How did CCCCCCCCOC(=O)c1ccc(N)cc1 do in these assays?
CHOP UPR activ: 1.9; NOD2-RIPK2 inh: -2.2; TLR4-MyD88 BLA: 4.2; CHOP inhibitor: 76.1*; XBP1 UPR activ: -1.8; TLR9-MyD88 inh: -20.4

How did CC1CCc2c(sc(NC(=O)CSc3nnc(-c4ccccc4)o3)c2C#N)C1 (stereo not drawn) do in these assays?
CHOP UPR activ: 1.1; NOD2-RIPK2 inh: 1.0; TLR4-MyD88 BLA: 0.1; CHOP inhibitor: 73.8*; XBP1 UPR activ: -2.0; TLR9-MyD88 inh: 6.3

Results for CCOc1ccc(N2C(=O)CC(SC(=NC)Nc3cccc(F)c3)C2=O)cc1 (stereo not drawn) ?
CHOP UPR activ: -1.2; NOD2-RIPK2 inh: 0.3; TLR4-MyD88 BLA: 3.4; CHOP inhibitor: 9.4; XBP1 UPR activ: -3.2; TLR9-MyD88 inh: -5.1
